Assay [1] concerns the target T1, Delta-type opioid receptor (Homo sapiens, UniProt P41143). In words: Displacement of [125I]IOXY from human delta opioid receptor expressed in CHO cells. It counts as cell-based. Put shortly:
(§1)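 Membranes of stably transfected human opioid receptor CHO cells (hMOR, hDOR or hKOR), about 30 µg protein per tube, in 50 mM Tris-HCl pH 7.4 with protease inhibitors. [125I]IOXY at a single concentration displaced by 10 drug concentrations, 2 h at 25 °C, triplicates filtered; nonspecific with 10 µM naloxone; IC50 from two-parameter logistic fit.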
For orientation: Displacement assays read how much labelled ligand stays bound in the presence of the test substance.

The target in assay [2] is T2, Kappa-type opioid receptor (Homo sapiens, UniProt P41145). In words: Displacement of [125I]IOXY from human kappa opioid receptor expressed in CHO cells. It counts as cell-based. The procedure, abridged:
as §1

Assay [3] addresses T3, Mu-type opioid receptor (Homo sapiens, UniProt P35372). In words: Displacement of [125I]IOXY from human mu opioid receptor expressed in CHO cells. The class given is cell-based. The procedure, abridged:
as §1

The target in assay [4] is T2, Kappa-type opioid receptor. In words: Antagonist activity at human kappa opioid receptor expressed in CHO cells by [35S]GTP-gamma-S assay. It counts as functional, cell-based. Put shortly:
(§2)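 [35S]GTP-γ-S binding on hDOR-CHO or hKOR-CHO membranes, 10 µM GDP, 50 pM radioligand, 3 h at 25 °C. Inhibition of stimulation by SNC80 (500 nM, δ) or (-)-U50,488 (500 nM, κ); ≥3 experiments of 10 points pooled, two-parameter logistic fit for IC50; Ke = IC50/(1+[D]/ED50(D)).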
(Binding of GTPγS marks nucleotide exchange on a G protein.)

Assay [5] has as its target T3, Mu-type opioid receptor. Particulars: CHO.
Assay [6] has as its target T1, Delta-type opioid receptor. In words: Antagonist activity at human delta opioid receptor expressed in CHO cells by [35S]GTP-gamma-S assay. The class given is functional, cell-based. The procedure, abridged:
as §2

For assay [7], the target named is T3, Mu-type opioid receptor. Conditions: CHO. The source holds these as a separate data set.
Assay [8] has as its target T1, Delta-type opioid receptor. The assay is described as follows: Agonist activity at human delta opioid receptor expressed in CHO cells by [35S]GTP-gamma-S assay. The class given is functional, cell-based. Put shortly:
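Membranes from stably transfected hDOR-CHO cells (DMEM, 10% FBS, G-418) in 50 mM Tris-HCl pH 7.4 with 100 mM NaCl, 10 mM MgCl2, 1 mM EDTA, 1 mM DTT, 10 µM GDP, 0.1% BSA; 50 pM [35S]GTP-γ-S, 3 h, 25 °C; filtration.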

The subject of assay [9] is Mus musculus. In words: Antinociceptive activity in mouse assessed after 30 to 40 mins at 1 mg/kg by warm water tail flick test. The class given is functional. The procedure, abridged:
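Mice, 55 °C water tail immersion after baseline (non-responders within 5 s excluded); s.c. dosing, tested 10–180 min post-injection, 10 s cutoff. % antinociception = 100×(test−control)/(10−control); A50 from linear regression at peak-effect time, ≥3 doses and 10 mice/dose.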
(Thermal pain tests record how soon the animal reacts.)

In assay [10] the test system is Mus musculus. The assay is described as follows: Antinociceptive activity in sc dosed mouse by hot plate assay. It counts as functional.
The subject of assay [11] is Mus musculus. The assay is described as follows: Induction of straub tail in mouse at 1 mg/kg. The class given is functional, organism-based. Details: dose 1 mg/kg. Put shortly: (§3)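 Signs observed in mice during in vivo antinociceptive testing after s.c. injection in 5% hydroxypropyl-β-cyclodextrin in water.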
Assay [12] concerns Mus musculus. The assay is described as follows: Antinociceptive activity in sc dosed mouse by phenylquinone assay. The class given is functional.
Assay [13] has as its system Mus musculus. The assay is described as follows: Increased locomotor activity in mouse at 1 mg/kg. Details: dose 1 mg/kg. The class given is functional, organism-based. The procedure, abridged: as §3
Assay [14] concerns Mus musculus. In words: Induction of convulsions in mouse at 1 mg/kg. The class given is functional, organism-based. Details: dose 1 mg/kg. Put shortly:
as §3

The subject of assay [15] is Mus musculus. The assay is described as follows: Antinociceptive activity in sc dosed mouse by tail flick assay. It counts as functional.
For assay [16], the target named is T1, Delta-type opioid receptor. In words: Agonist activity at human delta opioid receptor expressed in CHO cells by [35S]GTP-gamma-S assay relative to SNC80. The class given is functional, cell-based. Put shortly: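 Membranes from CHO cells stably transfected with human δ-opioid receptor cDNA (grown in DMEM, 10% FBS, G-418), incubated 3 h at 25 °C with 50 pM [35S]GTP-γ-S, 10 µM GDP, 50 µg protein in 50 mM Tris-HCl pH 7.4, 100 mM NaCl, 10 mM MgCl2, 1 mM EDTA, 1 mM DTT, 0.1% BSA. Nonspecific binding: 40 µM GTP-γ-S. Filtration, scintillation counting. Emax is extrapolated maximum, 100% = 500 nM SNC80 stimulation.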

In assay [17] the test system is Mus musculus. The assay is described as follows: Induction of ataxia in mouse at 1 mg/kg. The class given is functional, organism-based. Also noted: dose 1 mg/kg. Put shortly:
as §3

Assay [18] has as its system Mus musculus. The assay is described as follows: Increased locomotor activity in mouse up to 30 mg/kg. It counts as functional, organism-based. Also noted: dose 30 mg/kg. Put shortly:
as §3

In assay [19] the test system is Mus musculus. In words: Induction of straub tail in mouse up to 30 mg/kg. It counts as functional, organism-based. Details: dose 30 mg/kg. The procedure, abridged:
as §3

Activity calls are given as the source filed them.

T3 sequence (P35372 whole entry): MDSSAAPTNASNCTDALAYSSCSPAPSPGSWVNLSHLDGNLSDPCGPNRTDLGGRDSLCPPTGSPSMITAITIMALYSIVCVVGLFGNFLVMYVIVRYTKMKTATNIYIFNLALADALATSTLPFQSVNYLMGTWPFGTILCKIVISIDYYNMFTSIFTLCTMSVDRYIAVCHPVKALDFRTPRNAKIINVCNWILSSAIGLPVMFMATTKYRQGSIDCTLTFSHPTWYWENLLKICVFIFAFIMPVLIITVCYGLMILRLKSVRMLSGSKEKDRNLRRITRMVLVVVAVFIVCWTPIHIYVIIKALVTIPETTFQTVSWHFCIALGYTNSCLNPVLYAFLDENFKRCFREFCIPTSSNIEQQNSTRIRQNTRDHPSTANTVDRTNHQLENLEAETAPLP
T1 sequence (P41143 whole entry): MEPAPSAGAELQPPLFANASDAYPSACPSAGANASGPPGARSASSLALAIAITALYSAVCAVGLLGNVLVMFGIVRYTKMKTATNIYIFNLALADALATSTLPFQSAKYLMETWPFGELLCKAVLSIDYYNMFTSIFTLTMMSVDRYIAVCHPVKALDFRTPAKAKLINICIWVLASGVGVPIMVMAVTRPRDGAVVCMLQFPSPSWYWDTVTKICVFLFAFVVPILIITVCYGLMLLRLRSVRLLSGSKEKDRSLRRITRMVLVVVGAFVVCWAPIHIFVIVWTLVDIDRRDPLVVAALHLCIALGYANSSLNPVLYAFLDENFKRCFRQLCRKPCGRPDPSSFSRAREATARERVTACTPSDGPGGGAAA
T2 sequence (P41145 whole entry): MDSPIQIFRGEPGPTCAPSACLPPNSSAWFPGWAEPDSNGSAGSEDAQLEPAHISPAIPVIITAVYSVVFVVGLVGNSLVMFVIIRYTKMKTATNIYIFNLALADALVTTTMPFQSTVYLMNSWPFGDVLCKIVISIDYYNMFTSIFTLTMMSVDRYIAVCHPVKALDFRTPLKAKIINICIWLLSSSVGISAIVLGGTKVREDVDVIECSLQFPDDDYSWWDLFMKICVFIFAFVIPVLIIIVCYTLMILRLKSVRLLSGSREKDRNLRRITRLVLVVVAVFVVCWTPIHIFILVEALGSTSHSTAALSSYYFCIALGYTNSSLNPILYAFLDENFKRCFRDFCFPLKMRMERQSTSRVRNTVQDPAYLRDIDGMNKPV

What is called Ki is a dissociation constant, usually derived from enzyme kinetics or from competition with a known ligand. As for `C[C@H]1C2CCCC1(c1cccc(O)c1)CCN2CCc1ccccc1` (mixture of isomers), the Ki in assay [1] is 0.27 µM; in assay [2] it was 0.0145 µM; at Mu-type opioid receptor [3] it was 0.0031 µM.

As for `O=C1[C@@H]2CCC[C@@]1(c1cccc(O)c1)CCN2CCc1ccccc1`, the inhibitory constant (Ki) in assay [1] stood at 4.6 µM; in assay [2] it was 3.83 µM; on Mu-type opioid receptor [3], 0.4 µM.

Turning to `C[C@H]1[C@H]2CCC[C@]1(c1cccc(O)c1)CCN2CCc1ccccc1`, the Ki in assay [1] worked out at 0.09 µM; in assay [2], 0.004 µM; on Mu-type opioid receptor [3] it was 0.0006 µM. The figures for the Ke (in [4]; in assay [6]; on Mu-type opioid receptor [7]) were 6 nM, 31 nM and 4.4 nM, respectively. The molecule also displayed an ED50 at Mu-type opioid receptor [5] of 0.0087 µM.

Turning to `C=C1[C@@H]2CCC[C@]1(c1cccc(O)c1)CCN2CCc1ccccc1`, the Ki in assay [1] amounted to 0.234 µM; in assay [2], 0.018 µM; on Mu-type opioid receptor [3] it was 0.007 µM.

As for `Oc1cccc([C@@]23CCC[C@@H]([C@@H]2O)N(CCc2ccccc2)CC3)c1`, the results for the Ki (in [1]; in assay [2]; on Mu-type opioid receptor [3]) were 2.74 µM, 0.235 µM and 0.054 µM, respectively.

`Oc1cccc([C@]23CCC[C@H]([C@@H]2O)N(CCc2ccccc2)CC3)c1`: the Ki in assay [1] amounted to 1.57 µM; in assay [2] it was 0.245 µM; at Mu-type opioid receptor [3] it was 0.059 µM.

On to `O=C1[C@H]2CCC[C@]1(c1cccc(O)c1)CCN2CCc1ccccc1`, for which the Ki in [1] was 0.77 µM; in assay [2], 0.15 µM; on Mu-type opioid receptor [3], 0.033 µM.

As for `C=CCN1C[C@H](C)N([C@H](c2ccc(C(=O)N(CC)CC)cc2)c2cccc(OC)c2)C[C@H]1C`, the ED50 in [8] is 0.026 µM.

Take `CN1CC[C@]23c4c5ccc(O)c4O[C@H]2[C@@H](O)C=C[C@H]3[C@H]1C5` [MORPHINE]: the A50 in the assay on Mus musculus [9] is 5.95 mg/kg.

As to `Oc1cccc([C@@]23CCC[C@@H]([C@H]2O)N(CCc2ccccc2)CC3)c1`, the Ki in [1] is 0.72 µM; in assay [2], 0.69 µM; at Mu-type opioid receptor [3], 0.045 µM.

For `C[C@@H]1[C@@H]2CCC[C@@]1(c1cccc(O)c1)CCN2CCc1ccccc1`, the inhibition constant Ki in assay [1] worked out at 0.3 µM; in assay [2], 0.015 µM; on Mu-type opioid receptor [3], 0.008 µM.

The term Emax denotes the greatest response seen or fitted, relative to the assay's reference. As to `Oc1cccc([C@]23CCC[C@H]([C@H]2O)N(CCc2ccccc2)CC3)c1`, the Ki in [1] came to 0.013 µM; in [2], 0.184 µM; at Mu-type opioid receptor [3], 0.00019 µM. The Ke in assay [4] turned out to be 610 nM. Also, the ED50 at Mu-type opioid receptor [5] stood at 0.005 µM; with Mus musculus [10], 0.002 mg/kg; in the assay on Mus musculus [12], 0.002 mg/kg; in the assay with Mus musculus [15], 0.004 mg/kg; in assay [8], 0.341 µM. In addition, the outcome with Mus musculus [11], in the assay on Mus musculus [13], in the assay on Mus musculus [14] and with Mus musculus [17] was Active. The Emax in assay [16] was found to be 73%.

Take `C=C1[C@H]2CCC[C@@]1(c1cccc(O)c1)CCN2CCc1ccccc1`: the outcome with Mus musculus [18] and in the assay on Mus musculus [19] was inactive. For the same molecule, the figures for the Ki (in assay [1]; in assay [2]; at Mu-type opioid receptor [3]) were 0.015 µM, 0.00065 µM and 0.00019 µM, respectively. For the same molecule, the Ke in [4] is 2 nM; in assay [6], 12 nM; on Mu-type opioid receptor [7], 2.2 nM. In addition, the A50 with Mus musculus [9] is 0.11 mg/kg. In addition, the ED50 on Mu-type opioid receptor [5] came to 0.0027 µM; in the assay with Mus musculus [10], 0.02 mg/kg; in the assay with Mus musculus [12] it was 0.02 mg/kg; in the assay on Mus musculus [15], 0.03 mg/kg.

Values taken from ChEMBL document CHEMBL1148706, “Probes for narcotic receptor mediated phenomena. 34. Synthesis and structure-activity relationships of a potent mu-agonist delta-antagonist and an exceedingly potent antinociceptive in the enantiomeric C9-substituted 5-(3-hydroxyphenyl)-N-phenylethylmorphan series” (J Med Chem, 2007).
